Bioassay records from PubChem.
V1aR counter: agonists of human V1a receptor, primary screen, counter-screen for OXTR agonist project, fluorescence, CHO-V1R cells. Fluo-8 calcium fluorescence, agonist mode; 0% DMSO, 100% 3 nM vasopressin. activation, % at 3 µM. Vasopressin V1a receptor (Homo sapiens), P37288. actives 0.25% (n = 320,000);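 active = activation above the mean activation of all tested compounds plus 3 SD, per screening run, cut at about 20% in these data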;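 note: signal is peak over basal fluorescence ratio across a 100 second FLIPR read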
OXTR ag: human OXTR agonists, primary screen, fluorescence, CHO-OTR cells, Fluo-8 calcium. Oxytocin receptor (Homo sapiens), P30559. Fluo-8 calcium fluorescence; normalized: DMSO 0%, oxytocin 100%. activation, % at 3 µM. actives 0.32% (n = 320,000);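 active = activation above the mean of all tested compounds plus 3 SD, cutoff set per screening run, cut at about 20% in these data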;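 note: peak over basal fluorescence ratio from a 100 s FLIPR kinetic read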
Target sequence (P30559 whole entry, looked up): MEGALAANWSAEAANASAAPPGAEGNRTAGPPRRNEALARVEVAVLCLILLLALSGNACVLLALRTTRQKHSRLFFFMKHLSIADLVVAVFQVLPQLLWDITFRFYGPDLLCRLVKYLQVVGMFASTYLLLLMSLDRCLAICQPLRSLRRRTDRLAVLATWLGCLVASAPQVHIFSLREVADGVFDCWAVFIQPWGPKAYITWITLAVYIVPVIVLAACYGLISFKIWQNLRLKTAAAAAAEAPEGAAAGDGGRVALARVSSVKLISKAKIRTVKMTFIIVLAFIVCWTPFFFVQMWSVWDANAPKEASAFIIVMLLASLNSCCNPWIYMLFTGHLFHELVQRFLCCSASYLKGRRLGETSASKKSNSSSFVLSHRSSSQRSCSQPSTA
OXTR potentiator: human OXTR potentiators, primary screen, fluorescence, CHO-OTR cells, Fluo-8 calcium; Fluo-8 calcium fluorescence, potentiator mode; 0% = oxytocin EC15, 100% = EC100; activation, % at 3 µM; actives 0.061% (n = 320,000); Oxytocin receptor (Homo sapiens), P30559;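 active = activation above that plate's cutoff, the mean activation of tested compounds plus 3 SD, cut at about 6.6% in these data, passing the limit was not always enough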;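 note: 100% uses oxytocin at 75 nM as the full agonist control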
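System: human OTR in CHO cells; Also added: sub-maximal oxytocin, roughly EC15; Timing: compound 6 min at room temperature before oxytocin, 100 s read; Technique: Fluo-8 intracellular calcium fluorescence, ex 470-495, em 515-575 nm; Controls: oxytocin EC15 low and EC100 high; Replication: singlicate.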
TAAR1 antag: human TAAR1 antagonists, primary screen, Fluo-8 calcium fluorescence, CHO RD-HGA16 cells; antagonist; inhibition, % at 3 µM; actives 1.5% (n = 360,000); AID 624466, 2012;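 active = inhibition above a per-plate cutoff, the mean inhibition of test compounds on that plate plus 3 SD, cut at about 49% in these data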;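 note: 0% = DMSO plus EC80 beta-PEA response and 100% = DMSO alone without agonist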
Target sequence (Q96RJ0 whole entry, looked up): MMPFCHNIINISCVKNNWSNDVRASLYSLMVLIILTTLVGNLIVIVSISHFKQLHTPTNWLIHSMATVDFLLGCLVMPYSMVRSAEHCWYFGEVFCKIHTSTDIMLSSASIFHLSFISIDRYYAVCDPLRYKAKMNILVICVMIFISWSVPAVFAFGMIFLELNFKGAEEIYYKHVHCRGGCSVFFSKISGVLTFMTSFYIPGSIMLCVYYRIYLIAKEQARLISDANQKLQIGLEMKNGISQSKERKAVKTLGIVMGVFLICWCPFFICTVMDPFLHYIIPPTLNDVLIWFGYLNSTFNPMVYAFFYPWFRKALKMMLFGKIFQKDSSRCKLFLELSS
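Material: RD-HGA16 CHO cells with stable hTAAR1 and Gα16; Dosing: single nominal final test compound concentration of 3 µM; Schedule: seeding 17-24 h prior, 75-min 37 °C, 30-min RT dye loading; Detection: kinetic Fluo-8 calcium fluorescence measurement; Measure: % inhibition from peak post-agonist over basal fluorescence ratio; Benchmarks: vehicle and agonist controls.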
TAAR1 agonist: human TAAR1 agonists, primary screen, Fluo-8 calcium fluorescence, CHO RD-HGA16 cells; Trace amine-associated receptor 1 (Homo sapiens), Q96RJ0; vehicle wells 0%, saturating PEA agonist 100%; activation, % at 3 µM; actives 0.99% (n = 360,000); AID 624467, 2012;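 active = activation above the mean activation of all test compounds in the run plus 3 SD, cut at about 38% in these data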
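Test system: RD-HGA16 (CHO) cells co-expressing Gα16 and hTAAR1 | Doses: Single dose, 3 µM | Schedule: 17-24 h seeding, 75 min 37 °C dye, 30 min RT | Evaluation: % activation from peak over basal fluorescence ratio, DMSO-to-PEA scaled | Technique: Kinetic Fluo-8 calcium fluorescence | Benchmarks: Low control DMSO, high control PEA (EC100)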
An asterisk follows results filed as active; . = no result shown; ! = not confirmed by another sample. Only some compounds are listed: those with a hit (about 2.3% of all), similar ones and a draw of the others.

SMILES	V1aR counter	OXTR ag	OXTR potentiator	TAAR1 antag	TAAR1 agonist
CS(=O)(=O)N1CC2CCCN2c2cc(C(F)(F)F)ccc21 (centres undefined)	0.2	-1.1	-6.0	-1.0	5.8
Cc1ccc(C(=O)OCc2cc3ccccc3[nH]c2=O)cc1	1.9	-0.3	-13.7	32.9	42.2*
O=C(CSc1nnnn1C1CCCCC1)Nc1ccccc1F	2.4	-0.7	-15.0	13.3	-0.9
COc1ccc(NC(=O)COc2ccc(N(C)S(=O)(=O)c3ccc(Cl)cc3)cc2)cc1OC	11.3	13.8	-21.8	61.0*	8.2
N#Cc1ccccc1S(=O)(=O)N1CCN(c2nc(-c3cccnc3)nc3ccccc23)CC1	.	.	.	51.2*	16.9
O=S(=O)(c1ccc(Br)s1)N1CCN(CCOc2ccccc2)CC1	6.5	-1.6	-11.7	23.4	5.4
O=C(CNC(=O)c1ccc(Br)cc1)NCCc1nc2ccccc2[nH]1	-1.0	0.8	-0.7	-0.3	0.6
CCOc1ccccc1N1CC(C(=O)N(CC)C2CCS(=O)(=O)C2)CC1=O (centres undefined)	0.7	0.0	-8.2	0.0	4.8
Cc1cc(C)nc(Nc2nc(C(N)Cc3ccc(C(F)(F)F)cc3)cs2)n1 (centres undefined)	.	.	.	35.2	47.0*
CCCOc1cc(N(CC)CC)ccc1/C=C(/C#N)c1nc2ccc(C)cc2[nH]1	27.4*	32.8*	-13.7	76.8*	41.2*
COC(=O)c1cnc(Nc2nc(C(N)Cc3ccc(Cl)cc3)cs2)nc1C(F)(F)F (centres undefined)	.	.	.	-8.7	10.3
COc1ccnc(Oc2ccccc2)c1C(=O)N/C=N/OCc1ccccc1	7.5	4.8	-0.3	31.6	16.7
Cc1ccc(NC(=O)COC(=O)C2(c3ccc(Cl)cc3)CCCC2)cc1	3.1	1.8	-11.7	58.3*	10.2
CC12CCC(=O)C=C1CCC1C2CCC2(C)C(c3csc(N)n3)CCC12 (centres undefined)	.	.	.	50.6*	22.7
C/C=C(/C)C(=O)O[C@@H]1c2c(ccc3ccc(=O)oc23)OC(C)(C)[C@@H]1OC(C)=O	1.4	-1.4	-6.8	29.1	24.9
Cc1[nH]nc(SCC(=O)NCc2ccccc2)c1[N+](=O)[O-]	0.2	-2.7	-6.6	1.0	-2.8
c1ccc(COc2ccc(-c3cc4nc(NCCCn5ccnc5)ccn4n3)cc2)cc1	.	.	.	53.0*	14.7
OC1CCC(Nc2ccn3nc(-c4cccc(OCc5ccccc5)c4)cc3n2)CC1 (centres undefined)	.	.	.	52.8*	15.3
COc1cc(NC(=O)c2cnc(N)s2)cc(C(=O)Nc2cccc(C(F)(F)F)c2)c1	0.4	-0.4	0.2	30.3	1.4
Cc1cccc(C(=O)NC(=S)NNC(=O)c2cccs2)c1	25.8*	35.8*	-8.1	61.1*	128.7*
CCCCCCCC(=O)N/N=C(/C)c1c(O)cc(C)oc1=O	0.1	-0.6	-8.2	-12.6	4.5
CC(C)C[C@H](NC(=O)c1[nH]cnc1C(=O)Nc1ccc(CNC(=O)OC(C)(C)C)cc1)C(=O)OCc1ccccc1	0.9	1.4	-9.3	52.8*	15.8
Cc1ccc(-n2nc3c(=O)n(CCCC(=O)NCCc4ccccc4C)nc(C)c3c2C)cc1	2.5	-1.1	-5.9	-22.4	40.4*
O=P(CCCCCCCCCP(=O)(c1ccccc1)c1ccccc1)(c1ccccc1)c1ccccc1	23.7*	20.0*	-21.5	90.1*	33.4
COc1ccc(CCNC(=O)Cn2nnc(-c3ccc(OC)c(OC)c3)n2)cc1OC	0.3	-0.9	-13.9	-14.7	-0.7
SMILES	V1aR counter	OXTR ag	OXTR potentiator	TAAR1 antag	TAAR1 agonist
CCCCCc1cc(=O)oc2c(C(CCN3CCCCC3)c3ccc(OC)cc3)c(OC)cc(OC)c12 (centres undefined)	1.3	4.6	1.5	6.6	30.1
OC1(c2cccc(C(F)(F)F)c2)CCN(c2ncnc3c2[nH]c2ccc(F)cc23)CC1	.	.	.	60.4*	12.9
COc1ccccc1CNc1nc(Nc2cccc(-c3cnco3)c2)c2sccc2n1	.	.	.	75.9*	1.9
Cc1ccc(-c2cc(C(=O)NCCc3ccc(S(N)(=O)=O)cc3)c3ccccc3n2)cc1	2.4	1.1	-12.0	51.3*	5.6
CCCn1c(=O)c2ccccc2n2c(SCCOc3ccc(OC)cc3)nnc12	-0.6	-0.4	-6.5	-12.4	11.7
CCC(C)[C@H]1CNC(=S)N1CCc1cc(C(F)(F)F)cc(C(F)(F)F)c1 (some centres undefined)	-0.5	-2.4	-10.5	3.6	0.6
CCN(CC)C(=O)C1=C(C)N(CCCN2CCCC2=O)C(=O)C(CC(=O)NCc2cccc3ccccc23)C1 (centres undefined)	.	.	.	3.4	0.9
Cc1cc(Cl)c(OCCCNCc2ccccc2)c(Br)c1	9.7	14.8	-7.2	-0.4	44.4*
CC(=O)Nc1ccc(OCCCN2CCC(C(O)(c3ccccc3)c3ccccc3)CC2)cc1	.	.	.	-0.3	2.6
O=C(/C=C/c1ccc(OC(F)F)cc1)Nc1cccc(S(=O)(=O)NC2=NCCCCC2)c1	9.8	6.5	-9.8	61.9*	12.0
CCOc1ccc(-c2cc(C(=O)Nc3ccc4c(c3)OCCO4)c3ccccc3n2)cc1	0.7	-0.7	-3.7	67.5*	13.7
COc1ccc(/C=N/NC(=O)CCCOc2ccc(Cl)cc2Cl)cc1[N+](=O)[O-]	0.1	0.1	-6.9	48.8*	10.7
CCOC(=O)C1CCN(C(=O)NS(=O)(=O)c2ccc(C)cc2)CC1	0.8	0.2	-0.5	-10.9	2.1
CCOC(=O)C1CCN(c2cc3c(cc2NC(=O)c2ccccc2Cl)n(C)c(=O)n3C)CC1	-0.2	-1.1	-6.1	55.8*	4.4
COc1ccc(CCN(C)C(=O)c2cc(-c3ccccc3)nc3ccccc23)cc1OC	.	.	.	13.4	3.4
CSc1ccc(CNC2CC2)cc1	-0.6	-0.1	0.9	-11.1	15.1
CN(Cc1ccc(OC(F)F)cc1)C(=O)c1cccc(S(=O)(=O)N2CCN(c3ccccc3)CC2)c1	.	.	.	74.5*	8.8
Cc1ccccc1OCC(O)CN (centres undefined)	1.6	0.5	2.7	-17.0	37.6*
CCN(c1cccc(C)c1)S(=O)(=O)c1ccc2c3c(cccc13)C(=O)N2	-0.5	-1.9	-17.3	54.0*	9.9
O=C(Nc1cnn(Cc2c(Cl)cccc2Cl)c1)C(c1ccccc1)c1ccccc1	2.5	0.4	-16.8	-4.4	6.4
CCOc1cc(-c2nnn(CC(=O)N3CCCCC3)n2)ccc1OC	0.6	-0.3	5.5	-17.8	1.7
Cc1cc(=O)oc2c3c(cc(OCC(=O)NCC(=O)O)c12)OC(C)(C)CC3	0.7	6.5	2.3	-0.5	4.1
CCn1cc(C(=O)O)c(=O)c2cc(F)c(N3CCN(C(=O)Nc4ccccc4)CC3)cc21	0.8	2.2	4.3	1.7	10.5
